Counter-ions that a name gives are not always drawn.
Experiments:
Format in all cases: cell-based
MCF-7 = test: Anticancer screening, MTT assay, 72 h; details: Homo sapiens, MCF7, 72 h
In short: (§1)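 Monolayer cultures were kept at 37 °C, 5% CO2 and plated on day 0 at 3 × 10^4 cells/mL (HCT 116, H460) or 5 × 10^4 cells/mL (MCF-7). Test agents were added in ten-fold dilutions (10−8 to 10−4 M) and incubated 72 h. Growth was read by MTT at 570 nm. GI50 is the concentration giving 50% inhibition. Two independent experiments were run, points at least in triplicate.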

HCT 116 = test: Anticancer screening, MTT assay, 72 h; details: Homo sapiens
In short: as §1

H460 = test: Anticancer screening, MTT assay, 72 h; details: Homo sapiens
In short: as §1

LN-229 = test: Anticancer screening, MTS cell proliferation assay, 72 h; details: Homo sapiens
In short: (§2)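 Human solid-tumour lines were grown as monolayers in supplier-recommended media at 37 °C, 5% CO2. LN-229 was seeded at 375 and Capan-1 at 250 cells/well and incubated overnight. Cells were then exposed for 72 h to seven concentrations (100 to 6.4 × 10−3 µM). MTS reagent was added and absorbance read at 490 nm. Two independent experiments were run, each point at least in triplicate.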

Capan-1 = test: as above; details: Homo sapiens
In short: as §2

DND-41 = test: Anticancer screening, MTS cell proliferation assay, 72 h; details: Homo sapiens
In short: (§3)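 HL-60, K-562, Z-138 and DND-41 suspension cells were seeded at 2500–6000 cells/well directly into wells already containing test compound at seven concentrations (100 to 6.4 × 10−3 µM). After 72 h, MTS reagent was added and absorbance read at 490 nm. GI50 is the concentration giving 50% growth inhibition. Two independent experiments were run, each point at least in triplicate.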

HL-60 = test: as above; details: Homo sapiens
In short: as §3

K-562 = test: as above; details: Homo sapiens
In short: as §3

Z-138 = test: as above; details: Homo sapiens
In short: as §3

Compound | GI50 (MCF-7) | GI50 (HCT 116; HCT-116, 72 h) | GI50 (H460; NCI-H460, 72 h) | GI50 (LN-229; LN-229, 72 h) | GI50 (Capan-1; CAPAN-1, 72 h) | GI50 (DND-41; DND41, 72 h) | GI50 (HL-60; HL-60, 72 h) | GI50 (K-562; K562, 72 h) | GI50 (Z-138; Z-138, 72 h) | GI50 (HCT 116; HCT-116) | GI50 (H460; NCI-H460) | GI50 (LN-229; LN-229) | GI50 (Capan-1; CAPAN-1) | GI50 (DND-41; DND41) | GI50 (HL-60; HL-60) | GI50 (K-562; K562) | GI50 (Z-138; Z-138)
COc1cc(NC(C)CCCN)c2ncccc2c1 (stereo not shown) [PQ, primaquine diphosphate, reference compound] | 7 ± 1.5 µM | 17 ± 1 µM | 17 ± 3 µM | 9.9 ± 0.4 µM | 9 ± 3.2 µM | 14 ± 1 µM | 7 ± 0.5 µM | 43.3 ± 0.1 µM | 10.2 ± 0.5 µM |  |  |  |  |  |  |  | 
CC(=O)O[C@@]12CO[C@@H]1C[C@H](O)[C@@]1(C)C(=O)[C@H](O)C3=C(C)[C@@H](OC(=O)[C@H](O)[C@@H](NC(=O)OC(C)(C)C)c4ccccc4)C[C@@](O)([C@@H](OC(=O)c4ccccc4)[C@H]21)C3(C)C [DTX, docetaxel, reference compound] |  |  |  |  |  |  |  |  |  | 0.0045 ± 0.0044 µM | 0.0058 ± 0.0038 µM | 0.0035 ± 0.0012 µM | 0.0045 ± 0.002 µM | 0.002 ± 0.0012 µM | 0.0104 ± 0.0024 µM | 0.0096 ± 0.0033 µM | 0.0014 ± 0.0009 µM
C=C(CC(=O)OC)C(=O)NCc1cccnc1 [Compound 8, Methyl 3-{[(pyridin-3-yl)methyl]carbamoyl}but-3-enoate] | 6 ± 1 µM | 3 ± 1 µM | 16 ± 2 µM | 8.4 ± 0.1 µM | 9.1 ± 0.7 µM | 16.3 ± 0.1 µM | 11 ± 0.3 µM | 53.3 ± 2.7 µM | 10.2 ± 0.3 µM |  |  |  |  |  |  |  | 
C=C(CC(=O)OC)C(=O)Nc1cncc(F)c1 [Compound 7, Methyl 3-[(5-fluoropyridin-3-yl)carbamoyl]but-3-enoate] | 3 ± 1.1 µM | 7 ± 2 µM | 16 ± 2 µM | 8.1 ± 0.3 µM | 6.8 ± 1.7 µM | 21 ± 2.2 µM | 10.6 ± 0.7 µM | 43.4 µM | 9 ± 0.2 µM |  |  |  |  |  |  |  | 
CN[C@@H]1C[C@H]2O[C@@](C)([C@@H]1OC)n1c3ccccc3c3c4c(c5c6ccccc6n2c5c31)C(=O)NC4 [STS, staurosporine, reference compound] |  |  |  |  |  |  |  |  |  | 0.023 ± 0.0114 µM | 0.048 ± 0.0023 µM | 0.0634 ± 0.0223 µM | 0.0323 ± 0.0032 µM | 0.0161 ± 0.0105 µM | 0.0312 ± 0.0123 µM | 0.0337 ± 0.0036 µM | 0.0261 ± 0.0139 µM
C=C(CC(=O)OC)C(=O)NCCCC(C)Nc1cc(OC)cc2cccnc12 (stereo not shown) [Compound 11, Methyl 3-({4-[(6-methoxyquinolin-8-yl)amino]pentyl}carbamoyl)but-3-enoate] | 4 ± 1 µM | 2.5 ± 0.07 µM | 4 ± 0.5 µM | 4.3 ± 2.2 µM | 5.4 ± 3.3 µM | 18.1 ± 1.1 µM | 11.1 ± 0.6 µM | 28.1 ± 7.1 µM | 11 ± 0.2 µM |  |  |  |  |  |  |  | 
C=C(CC(=O)OC)C(=O)NCCc1cccnc1 [Compound 9, Methyl 3-{[2-(pyridin-3-yl)ethyl]carbamoyl}but-3-enoate] | 2 ± 1 µM | 4 ± 1 µM | 15 ± 1 µM | 6.2 ± 0.8 µM | 5.9 ± 0.2 µM | 18.5 ± 2.4 µM | 9.6 ± 0.6 µM | 34.5 ± 8.7 µM | 5.6 ± 1.6 µM |  |  |  |  |  |  |  | 
C=C(CC(=O)OC)C(=O)Nc1cccnc1 [Compound 6, Methyl 3-[(pyridin-3-yl)carbamoyl]but-3-enoate] | 3 ± 1 µM | 12 ± 2 µM | 18 ± 1 µM | 10.2 ± 1 µM | 8.9 ± 0.1 µM | 26.3 ± 6.6 µM | 13.1 ± 1 µM | 49.9 ± 2.2 µM | 10.9 µM |  |  |  |  |  |  |  | 
C=C(CC(=O)OC)C(=O)Nc1ccc(F)cc1 [Compound 2, Methyl 3-[(4-fluorophenyl)carbamoyl]but-3-enoate] | 2 ± 0.1 µM | 4 ± 1 µM | 15 ± 1 µM | 8 ± 0.6 µM | 2.8 ± 0.6 µM | 15.7 µM | 9.3 ± 0.5 µM | 15.9 ± 1 µM | 8.4 ± 0.5 µM |  |  |  |  |  |  |  | 
CCN(CC)CCCC(C)Nc1ccnc2cc(Cl)ccc12 (stereo not shown) [CQ, chloroquine diphosphate, reference compound] | 6 ± 1.8 µM | 16 ± 3 µM | 13 ± 0.8 µM | 22 ± 2.8 µM | 14.9 ± 1.5 µM | 53.7 ± 6.9 µM | 13 ± 0.2 µM | 45 ± 0.7 µM | 13.6 ± 0.6 µM |  |  |  |  |  |  |  | 
C=C(CC(=O)OC)C(=O)Nc1cc(OC)cc2cccnc12 [Compound 5, Methyl 3-[(6-methoxyquinolin-8-yl)carbamoyl]but-3-enoate] | 10 ± 2.5 µM | 12 ± 2 µM | 8 ± 2 µM | 6.2 ± 0.4 µM | 6.3 ± 2.3 µM | 25.5 ± 9.4 µM | 10.1 ± 0.1 µM | 31 ± 3.9 µM | 6.1 ± 0.3 µM |  |  |  |  |  |  |  | 
COc1ccc2[nH]c(CCNC(=O)C=C(C)C(=O)NCCc3c[nH]c4ccc(OC)cc34)cc2c1 [Compound 14, N′-[2-(5-methoxy-1H-indol-2-yl)ethyl]-N-[2-(5-methoxy-1H-indol-3-yl)ethyl]-2-methylbut-2-enediamide] | 11 ± 0.3 µM | 13 ± 0.2 µM | 23 ± 1 µM |  |  |  |  |  |  |  |  |  |  |  |  |  | 
C=C(CC(=O)OC)C(=O)Nc1cccc(C(F)(F)F)c1 [Compound 3, Methyl 3-{[3-(trifluoromethyl)phenyl]carbamoyl}but-3-enoate] | 2 ± 0.4 µM | 3 ± 1 µM | 9 ± 2 µM | 4.4 ± 0.1 µM | 1.9 ± 0.3 µM | 21.2 ± 4 µM | 3.7 ± 0.1 µM | 13.9 ± 0.6 µM | 5.4 ± 0.1 µM |  |  |  |  |  |  |  | 

Now from value to molecule, other results behind:

GI50 (MCF-7) | GI50 (HCT 116; HCT-116, 72 h) | GI50 (H460; NCI-H460, 72 h) | GI50 (LN-229; LN-229, 72 h) | GI50 (Capan-1; CAPAN-1, 72 h) | GI50 (DND-41; DND41, 72 h) | GI50 (HL-60; HL-60, 72 h) | GI50 (K-562; K562, 72 h) | GI50 (Z-138; Z-138, 72 h) | Compound | GI50 (HCT 116; HCT-116) | GI50 (H460; NCI-H460) | GI50 (LN-229; LN-229) | GI50 (Capan-1; CAPAN-1) | GI50 (DND-41; DND41) | GI50 (HL-60; HL-60) | GI50 (K-562; K562) | GI50 (Z-138; Z-138)
0.7 ± 0.2 µM | 2.4 ± 0.4 µM | 3 ± 1 µM | 2.4 ± 0.8 µM | 2.3 ± 0.3 µM | 7.9 ± 4.4 µM | 2.6 ± 0.2 µM | 8.6 ± 0.3 µM | 6.9 ± 1.3 µM | CC(=CC(=O)NCCCCNc1cc(C(F)(F)F)nc2c(C(F)(F)F)cccc12)C(=O)NCCCCNc1cc(C(F)(F)F)nc2c(C(F)(F)F)cccc12 [Compound 15, N,N′-bis(4-{[2,8-bis(trifluoromethyl)quinolin-4-yl]amino}butyl)-2-methylbut-2-enediamide] |  |  |  |  |  |  |  | 
1 ± 0.3 µM | 3 ± 1 µM | 11 ± 3 µM | 7.7 ± 0.2 µM | 5.3 ± 0.5 µM | 16.1 ± 0.4 µM | 8 ± 0.8 µM | 31.3 ± 3 µM | 8.2 ± 0.4 µM | C=C(CC(=O)OC)C(=O)Nc1ccc(C(F)(F)F)cc1 [Compound 4, Methyl 3-{[4-(trifluoromethyl)phenyl]carbamoyl}but-3-enoate] |  |  |  |  |  |  |  | 
2 ± 1.2 µM | 3 ± 1 µM | 11 ± 1 µM | 6.5 ± 1.2 µM | 2.4 ± 0.9 µM | 18.9 ± 4.2 µM | 4.9 ± 0.8 µM | 16.5 ± 1 µM | 2.6 ± 0.3 µM | C=C(CC(=O)OC)C(=O)NCCc1c[nH]c2ccc(OC)cc12 [Compound 10, Methyl 3-{[2-(5-methoxy-1H-indol-3-yl)ethyl]carbamoyl}but-3-enoate] |  |  |  |  |  |  |  | 
1.3 ± 0.2 µM | 2 ± 0.1 µM | 1.5 ± 0.1 µM | 0.1 ± 0.1 µM | 2 ± 0.1 µM | 3.2 ± 0.2 µM | 5.9 ± 3.2 µM | 9.4 ± 0.3 µM | 12.6 ± 0.1 µM | OC(c1cc(C(F)(F)F)nc2c(C(F)(F)F)cccc12)C1CCCCN1 (stereo not shown) [MQ, mefloquine hydrochloride, reference compound] |  |  |  |  |  |  |  | 
0.8 ± 0.3 µM | 2 ± 0.05 µM | 2 ± 0.9 µM | 1.1 ± 0.1 µM | 1.3 ± 0.4 µM | 3.1 ± 0.1 µM | 1.9 µM | 8.1 ± 0.4 µM | 1.9 ± 0.1 µM | C=C(CC(=O)OC)C(=O)NCCCCNc1ccnc2cc(Cl)ccc12 [Compound 12, Methyl 3-({4-[(7-chloroquinolin-4-yl)amino]butyl}carbamoyl)but-3-enoate] |  |  |  |  |  |  |  | 
1.4 ± 0.1 µM | 2 ± 0.8 µM | 3.5 ± 1.3 µM | 10.8 ± 2.5 µM | 32.2 ± 2.7 µM | 36.7 ± 10 µM | 10.3 ± 1.5 µM | 46.9 ± 0.7 µM | 12.2 ± 0.1 µM | C=C(CC(=O)OC)C(=O)NCCCCNc1cc(C(F)(F)F)nc2c(C(F)(F)F)cccc12 [Compound 13, Methyl 3-[(4-{[2,8-bis(trifluoromethyl)quinolin-4-yl]amino}butyl)carbamoyl]but-3-enoate] |  |  |  |  |  |  |  | 

Source: publication PMC7548052 (Molecular Diversity, 2020)
